# Measured values pooled from the literature.
SMILES,test system,setting,Cmax
O=C([O-])C(=O)[O-].[NH-][C@@H]1CCCC[C@H]1[NH-].[Pt+4] (relative stereo),"rat, plasma","intravenous, 5 mg/kg",2450 ng/mL
COc1ncccc1-c1cnn2ccc(N3CCN(C(=O)OC(C)C)CC3)nc12,"rat, plasma","oral, 10 mg/kg",3100 nM
O=C(Nc1cccnn1)N1CCN([C@@H]2CCOc3cc(C(F)(F)F)ccc32)CC1,"male Sprague-Dawley rat, plasma","oral, 3 mg/kg",1520 nM
CCCCCn1cc(C(=O)Nc2cccc3ccccc23)c2ccccc21,"male Long-Evans rat, plasma","intraperitoneal, 3 mg/kg",296 ng/mL
N=c1c2c(-c3ccccc3)c(-c3ccccc3)n(Cc3ccccc3)c2ncn1[C@H]1CC[C@H](O)CC1,"male Sprague-Dawley rat, plasma","oral, 2 mg/kg, single dose",133 ng/mL
Cl.Cl.O=C(CCN1CCCCC1)c1ccc(-c2ccc(C(=O)CCN3CCCCC3)cc2)cc1,"Sprague-Dawley rat, plasma","intravenous, 5 mg/kg",725 ng/mL
C#Cc1ccc2c(c1)C(c1ccccn1)=NCc1c(-c3cnco3)ncn1-2,"rat, plasma","oral, 2 mg/kg",395 nM
[2H]C([2H])([2H])n1cc2cc(Nc3nc(=O)n(Cc4ncn(C)n4)c(=O)n3Cc3cc(F)c(F)cc3F)c(Cl)cc2n1,"male Sprague-Dawley rat, plasma","intravenous, 5 mg/kg",23900 ng/mL
COC(=O)C(NC(=O)c1cn(CCCCCF)c2ccccc12)C(C)(C)C (stereo not drawn),"male Sprague-Dawley rat, plasma","subcutaneous, 50 µg/kg",1.72 ng/mL
CCC[C@@](N)(CO)CCc1ccc(OCCCCCC(C)C)cc1,"rat, plasma","oral, 100 mg/kg",1030 nM
CCCCCCCC(=O)N[C@@H](CCCCN)C(=O)N[C@@H](CCCCN)C(=O)N[C@@H](C)C(=O)N[C@@H](CC(C)C)C(=O)N[C@@H](CCCCN)C(=O)N[C@@H](CC(C)C)C(=O)N[C@@H](C)C(=O)N[C@@H](CCCCN)C(=O)N[C@@H](CCCCN)C(=O)N1CCC[C@H]1C(=O)N[C@@H](CC(C)C)C(=O)N[C@@H](CCCCN)C(=O)N[C@@H](CC(C)C)C(=O)N[C@@H](CC(C)C)C(=O)N[C@@H](CCCCN)C(N)=O,"male Sprague-Dawley rat, blood","intravenous, 3 mg/kg, infusion",273 ng/mL
Cc1ncc(C)n2nc(/C=C/c3nc(N4CCCC4)cc(N4CCOCC4)n3)nc12,"male Sprague-Dawley rat, plasma","oral, 0.3 mg/kg",36 nM
CCCCCn1nc(C(=O)Nc2cccc3ccccc23)c2ccccc21,"male Long-Evans rat, plasma","intraperitoneal, 3 mg/kg",213 ng/mL
COc1ccc2c3c1O[C@H]1C[C@@H](OC(=O)c4ccccc4)C=C[C@@]31CCN(C)C2,"rat, brain","intravenous, 5 mg/kg",13600 ng/g
[2H]C([2H])(c1cc(F)c(F)cc1F)n1c(=O)n(Cc2ncn(C)n2)c(=O)[nH]/c1=N\c1cc2cn(C)nc2cc1Cl,"male Sprague-Dawley rat, plasma","intravenous, 5 mg/kg",25200 ng/mL
